# From ChEMBL document CHEMBL5058577, “EUbOPEN Chemogenomics Library 2 (Multiplex)” (2022)
# Tested on: Fibroblast
# Experiment: Multiplex assay against human fibroblast
# Format: toxicity, cell-based
# Outline: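 Live cells were stained at seeding with Hoechst33342, BioTracker Green Microtubule Cytoskeleton Dye, MitoTracker Red and Annexin V Alexa Fluor 680. Following compound addition, they were imaged on a CQ1 microscope at 37°C and 5% CO2 and gated by CellPathfinder machine learning into Hoechst high-intensity objects or normal cells, with normal cells split into healthy, pyknosed or fragmented nuclei and pyknosed cells into mitotic or apoptotic. Tubulin, mitochondrial-mass and membrane-permeability phenotypes are per cents of healthy-nucleus cells.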
# [1] = 12 h, 1 µM, compound concentration 1 uM, replicate 1
# [2] = 12 h, 1 µM, compound concentration 1 uM, replicate 2
# [3] = 12 h, 10 µM, compound concentration 10 uM, replicate 1
# [4] = 12 h, 10 µM, compound concentration 10 uM, replicate 2
# [5] = 24 h, 1 µM, compound concentration 1 uM, replicate 1
# [6] = 24 h, 1 µM, compound concentration 1 uM, replicate 2
# [7] = 24 h, 10 µM, compound concentration 10 uM, replicate 1
# [8] = 24 h, 10 µM, compound concentration 10 uM, replicate 2
# [9] = 48 h, 1 µM, compound concentration 1 uM, replicate 1
# [10] = 48 h, 1 µM, compound concentration 1 uM, replicate 2
# [11] = 48 h, 10 µM, compound concentration 10 uM, replicate 1
# [12] = 48 h, 10 µM, compound concentration 10 uM, replicate 2
compound,measurement,setting,value
C[C@@H]1CC(=O)Nc2cccc(-c3ccc4c(c3)c(-c3cnn(C)c3)nn4C)c2N1,Population Apoptotic (%),[1],38%
same,Population Fragmented Nuclei (%),[1],20%
same,Population Healthy Nuclei (%),[1],63%
same,Population Hoechst High Intensity Objects (%),[1],1%
same,Population Membrane Permeable-Phenotype (%),[1],0%
same,Population Mitochondria Different-Phenotype (%),[1],4%
same,Population Mitotic Cells (%),[1],61%
same,Population Normal (%),[1],98%
same,Population Pyknosed Nuclei (%),[1],15%
same,Population Tubulin-Different-Phenotype (%),[1],31%
same,Total Cell Count,[1],115
same,Population Fragmented Nuclei (%),[2],26%
same,Population Healthy Nuclei (%),[2],47%
same,Population Hoechst High Intensity Objects (%),[2],5%
same,Population Membrane Permeable-Phenotype (%),[2],8%
same,Population Mitochondria Different-Phenotype (%),[2],12%
same,Population Normal (%),[2],94%
same,Population Pyknosed Nuclei (%),[2],26%
same,Population Tubulin-Different-Phenotype (%),[2],51%
same,Total Cell Count,[2],105
same,Population Apoptotic (%),[3],40%
same,Population Fragmented Nuclei (%),[3],17%
same,Population Healthy Nuclei (%),[3],65%
same,Population Hoechst High Intensity Objects (%),[3],5%
same,Population Membrane Permeable-Phenotype (%),[3],1%
same,Population Mitochondria Different-Phenotype (%),[3],19%
same,Population Mitotic Cells (%),[3],59%
same,Population Normal (%),[3],94%
same,Population Pyknosed Nuclei (%),[3],17%
same,Population Tubulin-Different-Phenotype (%),[3],63%
same,Total Cell Count,[3],161
same,Population Apoptotic (%),[4],30%
same,Population Fragmented Nuclei (%),[4],11%
same,Population Healthy Nuclei (%),[4],58%
same,Population Hoechst High Intensity Objects (%),[4],6%
same,Population Membrane Permeable-Phenotype (%),[4],7%
same,Population Mitochondria Different-Phenotype (%),[4],5%
same,Population Mitotic Cells (%),[4],69%
same,Population Normal (%),[4],93%
same,Population Pyknosed Nuclei (%),[4],30%
same,Population Tubulin-Different-Phenotype (%),[4],68%
same,Total Cell Count,[4],126
same,Population Apoptotic (%),[5],57%
same,Population Fragmented Nuclei (%),[5],16%
same,Population Healthy Nuclei (%),[5],67%
same,Population Hoechst High Intensity Objects (%),[5],2%
same,Population Membrane Permeable-Phenotype (%),[5],2%
same,Population Mitochondria Different-Phenotype (%),[5],5%
same,Population Mitotic Cells (%),[5],42%
same,Population Normal (%),[5],97%
same,Population Pyknosed Nuclei (%),[5],15%
same,Population Tubulin-Different-Phenotype (%),[5],33%
same,Total Cell Count,[5],122
same,Population Apoptotic (%),[6],35%
same,Population Fragmented Nuclei (%),[6],29%
same,Population Healthy Nuclei (%),[6],50%
same,Population Hoechst High Intensity Objects (%),[6],7%
same,Population Membrane Permeable-Phenotype (%),[6],11%
same,Population Mitochondria Different-Phenotype (%),[6],9%
same,Population Mitotic Cells (%),[6],65%
same,Population Normal (%),[6],92%
same,Population Pyknosed Nuclei (%),[6],19%
same,Population Tubulin-Different-Phenotype (%),[6],60%
same,Total Cell Count,[6],112
same,Population Apoptotic (%),[7],75%
same,Population Fragmented Nuclei (%),[7],19%
same,Population Healthy Nuclei (%),[7],69%
same,Population Hoechst High Intensity Objects (%),[7],10%
same,Population Membrane Permeable-Phenotype (%),[7],0%
same,Population Mitochondria Different-Phenotype (%),[7],15%
same,Population Mitotic Cells (%),[7],25%
same,Population Normal (%),[7],89%
same,Population Pyknosed Nuclei (%),[7],11%
same,Population Tubulin-Different-Phenotype (%),[7],66%
same,Total Cell Count,[7],158
same,Population Apoptotic (%),[8],42%
same,Population Fragmented Nuclei (%),[8],13%
same,Population Healthy Nuclei (%),[8],57%
same,Population Hoechst High Intensity Objects (%),[8],5%
same,Population Membrane Permeable-Phenotype (%),[8],1%
same,Population Mitochondria Different-Phenotype (%),[8],4%
same,Population Mitotic Cells (%),[8],57%
same,Population Normal (%),[8],94%
same,Population Pyknosed Nuclei (%),[8],29%
same,Population Tubulin-Different-Phenotype (%),[8],76%
same,Total Cell Count,[8],119
same,Population Apoptotic (%),[9],50%
same,Population Fragmented Nuclei (%),[9],25%
same,Population Healthy Nuclei (%),[9],60%
same,Population Hoechst High Intensity Objects (%),[9],5%
same,Population Membrane Permeable-Phenotype (%),[9],1%
same,Population Mitochondria Different-Phenotype (%),[9],6%
same,Population Mitotic Cells (%),[9],50%
same,Population Normal (%),[9],94%
same,Population Pyknosed Nuclei (%),[9],14%
same,Population Tubulin-Different-Phenotype (%),[9],21%
same,Total Cell Count,[9],114
same,Population Apoptotic (%),[10],30%
same,Population Fragmented Nuclei (%),[10],36%
same,Population Healthy Nuclei (%),[10],50%
same,Population Hoechst High Intensity Objects (%),[10],2%
same,Population Membrane Permeable-Phenotype (%),[10],12%
same,Population Mitochondria Different-Phenotype (%),[10],8%
same,Population Mitotic Cells (%),[10],69%
same,Population Normal (%),[10],97%
same,Population Pyknosed Nuclei (%),[10],13%
same,Population Tubulin-Different-Phenotype (%),[10],60%
same,Total Cell Count,[10],102
same,Population Apoptotic (%),[11],92%
same,Population Fragmented Nuclei (%),[11],17%
same,Population Healthy Nuclei (%),[11],73%
same,Population Hoechst High Intensity Objects (%),[11],3%
same,Population Membrane Permeable-Phenotype (%),[11],0%
same,Population Mitochondria Different-Phenotype (%),[11],19%
same,Population Mitotic Cells (%),[11],7%
same,Population Normal (%),[11],96%
same,Population Pyknosed Nuclei (%),[11],8%
same,Population Tubulin-Different-Phenotype (%),[11],68%
same,Total Cell Count,[11],162
same,Population Apoptotic (%),[12],60%
same,Population Healthy Nuclei (%),[12],62%
same,Population Hoechst High Intensity Objects (%),[12],4%
same,Population Membrane Permeable-Phenotype (%),[12],6%
same,Population Mitochondria Different-Phenotype (%),[12],2%
same,Population Mitotic Cells (%),[12],39%
same,Population Normal (%),[12],95%
same,Population Pyknosed Nuclei (%),[12],19%
same,Population Tubulin-Different-Phenotype (%),[12],69%
same,Total Cell Count,[12],122
